Assay results from ChEMBL document CHEMBL1125286, “Zatosetron, a potent, selective, and long-acting 5HT3 receptor antagonist: synthesis and structure-activity relationships” (J Med Chem, 1992).
One block for each compound: values may come before it.

Assays:
[1] = biological target: T1, Serotonin 3 (5-HT3) receptor (Rattus norvegicus) (UniProt P35563+Q9JJ16); experiment: 5-hydroxytryptamine 3 receptor antagonistic activity measured by inhibition of 5-HT-induced bradycardia (iv administration 10 ug/kg dose in urethane-anesthetized rats); type: functional, organism-based
How it was run: (§1)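 Urethane-anesthetized rats. First 5HT challenge 30 μg/kg iv gives a transient bradycardia. Once heart rate is back at steady state (≤5 min), test compound or saline goes in via the femoral vein. 5HT 30 μg/kg iv is repeated 15 min later. % inhibition is the difference between first and second bradycardia at peak, each animal its own control. Means ± SEM, groups of 3–16 rats.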

[2] = biological target: T1, Serotonin 3 (5-HT3) receptor (Rattus norvegicus); experiment: Compound was tested for the inhibition of 5-HT-induced bradycardia after peroral administration of 3 ug/kg dose in urethane-anesthetized rats; type: functional, organism-based
How it was run: (§2)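 Fasted rats gavaged (5 mL/kg) with antagonist or vehicle (distilled water). Urethane anesthesia and surgical preparation followed, 15–20 min before 5HT challenge. 5HT 30 µg/kg iv given 1 h after dosing, with vehicle-treated rats as controls. Peak % inhibition of bradycardia in groups of 3–11, means ± SEM.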

[3] = biological target: T1, Serotonin 3 (5-HT3) receptor (Rattus norvegicus); experiment: Compound was tested for the inhibition of 5-HT-induced bradycardia after peroral administration of 0.03 mg/kg dose in urethane-anesthetized rats at 6 hour; type: functional, organism-based; set-up: dose 0.03 mg/kg
How it was run: (§3)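 Duration study: antagonist or vehicle gavaged to conscious fasted rats (5 mL/kg). Rats were urethane-anesthetized and surgically prepared, then challenged with 5HT 0.03 mg/kg iv at the stated time after dosing. Vehicle-treated rats served as controls. Peak inhibition of bradycardia recorded in groups of 3–11, means ± SEM.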

[4] = biological target: T1, Serotonin 3 (5-HT3) receptor (Rattus norvegicus); experiment: Compound was tested for the inhibition of 5-HT-induced bradycardia after intravenous administration of 1 ug/kg dose in urethane-anesthetized rats; type: functional, organism-based
How it was run: (§4)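 Urethane-anesthetized rats; antagonist or saline given iv via femoral vein after heart rate settled (≤5 min) from an initial 5HT challenge (30 µg/kg iv). 5HT was given again 15 min later. Peak bradycardia measured, each rat its own control; % inhibition = difference between first and second responses. Groups of 3–16 rats, means ± SEM.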

[5] = biological target: T1, Serotonin 3 (5-HT3) receptor (Rattus norvegicus); experiment: Compound was tested for the inhibition of 5-HT-induced bradycardia after peroral administration of 0.03 mg/kg dose in urethane-anesthetized rats at 0.05 hour; type: functional, organism-based; set-up: dose 0.03 mg/kg; details: in the assay text read “0.5 hour” for “0.05 hour”; how it was run: as §3
[6] = biological target: T1, Serotonin 3 (5-HT3) receptor (Rattus norvegicus); experiment: 5-hydroxytryptamine 3 receptor antagonistic activity was measured by the inhibition of 5H+ T-induced bradycardia after iv administration of 3 ug/kg dose in urethane-anesthetized rats; type: functional, organism-based; how it was run: as §4
[7] = biological target: T1, Serotonin 3 (5-HT3) receptor (Rattus norvegicus); experiment: Inhibition of 5-HT-induced bradycardia by 5-hydroxytryptamine 3+; type: functional
[8] = biological target: T1, Serotonin 3 (5-HT3) receptor (Rattus norvegicus); experiment: Compound was tested for the inhibition of 5-HT-induced bradycardia after peroral administration of 0.03 mg/kg dose in urethane-anesthetized rats at 16 hour; type: functional, organism-based; set-up: dose 0.03 mg/kg; how it was run: as §3
[9] = biological target: T1, Serotonin 3 (5-HT3) receptor (Rattus norvegicus); experiment: Compound was tested for the inhibition of 5-HT-induced bradycardia after peroral administration of 30 ug/kg dose in urethane-anesthetized rats; type: functional, organism-based; how it was run: as §2
[10] = biological target: T1, Serotonin 3 (5-HT3) receptor (Rattus norvegicus); experiment: Compound was tested for the inhibition of 5-HT-induced bradycardia after peroral administration of 0.03 mg/kg dose in urethane-anesthetized rats at 1 hour; type: functional, organism-based; set-up: dose 0.03 mg/kg; how it was run: as §3
[11] = biological target: T1, Serotonin 3 (5-HT3) receptor (Rattus norvegicus); experiment: Compound was tested for the inhibition of 5-HT-induced bradycardia after intravenous administration of 0.3 ug/kg dose in urethane-anesthetized rats; type: functional, organism-based; how it was run: as §4
[12] = system: Serotonin 3 receptor (Cavia porcellus); experiment: In vitro binding affinity was measured for 5-hydroxytryptamine 3 receptor in the guinea pig ileum.
[13] = biological target: T1, Serotonin 3 (5-HT3) receptor (Rattus norvegicus); experiment: Compound was tested for the inhibition of 5-HT-induced bradycardia after peroral administration of 10 ug/kg dose in urethane-anesthetized rats; type: functional, organism-based; how it was run: as §2
[14] = biological target: T1, Serotonin 3 (5-HT3) receptor (Rattus norvegicus); experiment: Compound was tested for the inhibition of 5-HT-induced bradycardia after peroral administration of 0.03 mg/kg dose in urethane-anesthetized rats at 3 hour; type: functional, organism-based; set-up: dose 0.03 mg/kg; how it was run: as §3
[15] = biological target: T1, Serotonin 3 (5-HT3) receptor (Rattus norvegicus); experiment: Compound was tested for the inhibition of 5-HT-induced bradycardia after peroral administration in urethane-anesthetized rats
[16] = biological target: T1, Serotonin 3 (5-HT3) receptor (Rattus norvegicus); experiment: 5-hydroxytryptamine 3 receptor antagonistic activity as inhibition of 5-HT-induced bradycardia after iv administration of 100 ug/kg dose in urethane-anesthetized rats; type: functional, organism-based; how it was run: as §1
[17] = biological target: T1, Serotonin 3 (5-HT3) receptor (Rattus norvegicus); experiment: Compound was tested for the inhibition of 5-HT-induced bradycardia after peroral administration of 0.3 mg/kg at 6 hours in urethane-anesthetized rats; type: functional, organism-based; set-up: dose 0.3 mg/kg; details: at 0.3 mg/kg
How it was run: (§5)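 Duration study. Antagonist or vehicle is given by oral gavage to conscious rats. Rats are then urethane-anesthetized, surgically prepared and challenged with 5HT 0.03 mg/kg iv at the stated time after dosing. Peak inhibition of bradycardia is measured against vehicle-treated controls. Means ± SEM, groups of 3–11 rats.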

[18] = biological target: T1, Serotonin 3 (5-HT3) receptor (Rattus norvegicus); experiment: Compound was tested for the inhibition of 5-HT-induced bradycardia after peroral administration of 0.3 mg/kg at 0.5 hours in urethane-anesthetized rats; type: functional, organism-based; set-up: dose 0.3 mg/kg; details: at 0.3 mg/kg; how it was run: as §5
[19] = biological target: T1, Serotonin 3 (5-HT3) receptor (Rattus norvegicus); experiment: Compound was tested for the inhibition of 5-HT-induced bradycardia after peroral administration of 100 ug/kg dose in urethane-anesthetized rats; type: functional, organism-based; how it was run: as §2
[20] = biological target: T1, Serotonin 3 (5-HT3) receptor (Rattus norvegicus); experiment: Compound was tested for the inhibition of 5-HT-induced bradycardia after peroral administration of 0.3 mg/kg at 3 hours in urethane-anesthetized rats; type: functional, organism-based; set-up: dose 0.3 mg/kg; details: at 0.3 mg/kg; how it was run: as §5
[21] = biological target: T1, Serotonin 3 (5-HT3) receptor (Rattus norvegicus); experiment: Compound was tested for the inhibition of 5-HT-induced bradycardia after peroral administration of 0.3 mg/kg at 1 hour in urethane-anesthetized rats; type: functional, organism-based; set-up: dose 0.3 mg/kg; details: at 0.3 mg/kg; how it was run: as §5
[22] = biological target: T1, Serotonin 3 (5-HT3) receptor (Rattus norvegicus); experiment: Compound was tested for the inhibition of 5-HT-induced bradycardia after peroral administration of 1000 ug/kg dose in urethane-anesthetized rats; type: functional, organism-based; how it was run: as §2
[23] = biological target: T1, Serotonin 3 (5-HT3) receptor (Rattus norvegicus); experiment: 5-hydroxytryptamine 3 receptor antagonistic activity was measured by the inhibition of 5H+ T-induced bradycardia after po administration of 30 ug/kg dose in urethane-anesthetized rats; type: functional, organism-based
How it was run: (§6)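 Fasted rats dosed by gavage (5 mL/kg) with compound or distilled-water vehicle. Urethane anesthesia and surgical preparation 15–20 min before challenge. 5HT 0.03 mg/kg iv given 1 h after dosing. Peak bradycardia is compared with vehicle-treated controls. Means ± SEM, groups of 3–11 rats.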

[24] = biological target: T1, Serotonin 3 (5-HT3) receptor (Rattus norvegicus); experiment: 5-hydroxytryptamine 3 receptor antagonistic activity was measured by the inhibition of 5H+ T-induced bradycardia after po administration of 1000 ug/kg dose in urethane-anesthetized rats; type: functional, organism-based; how it was run: as §6
[25] = biological target: T1, Serotonin 3 (5-HT3) receptor (Rattus norvegicus); experiment: 5-hydroxytryptamine 3 receptor antagonistic activity was measured by the inhibition of 5H+ T-induced bradycardia after po administration of 300 ug/kg dose in urethane-anesthetized rats; type: functional, organism-based; how it was run: as §6
[26] = biological target: T1, Serotonin 3 (5-HT3) receptor (Rattus norvegicus); experiment: Compound was tested for the inhibition of 5-HT-induced bradycardia after peroral administration of 1 mg/kg at 0.5 hours in urethane-anesthetized rats; type: functional, organism-based; set-up: dose 1 mg/kg; details: at 1 mg/kg; how it was run: as §3
[27] = biological target: T1, Serotonin 3 (5-HT3) receptor (Rattus norvegicus); experiment: Compound was tested for the inhibition of 5-HT-induced bradycardia after peroral administration of 1 mg/kg at 1 hour in urethane-anesthetized rats; type: functional, organism-based; set-up: dose 1 mg/kg; details: at 1 mg/kg; how it was run: as §3
[28] = biological target: T1, Serotonin 3 (5-HT3) receptor (Rattus norvegicus); experiment: Compound was tested for the inhibition of 5-HT-induced bradycardia after peroral administration of 1 mg/kg at 3 hours in urethane-anesthetized rats; type: functional, organism-based; set-up: dose 1 mg/kg; details: at 1 mg/kg; how it was run: as §3
[29] = biological target: T1, Serotonin 3 (5-HT3) receptor (Rattus norvegicus); experiment: 5-hydroxytryptamine 3 receptor antagonistic activity was measured by the inhibition of 5H+ T-induced bradycardia after po administration of 100 ug/kg dose in urethane-anesthetized rats; type: functional, organism-based; how it was run: as §6

Compound: CN1[C@@H]2CC[C@H]1C[C@@H](NC(=O)c1cc(Cl)cc3c1OC(C)(C)C3)C2 (stereo in doubt)
inhibition [2]: 19.1% | inhibition [3]: 81.4% | inhibition [4]: 66.2% | inhibition [5]: 86.4% | inhibition [6]: 84.4% | ED50 [7]: 0.9 µg/kg | inhibition [8]: 0% | inhibition [9]: 77.6% | inhibition [10]: 77.6% | inhibition [11]: 10.8% | -Log KB [12]: 8.78 | inhibition [13]: 57.1% | inhibition [14]: 61.1% | ED50 [15]: 9.2 µg/kg

Compound: CN1C2CCC1CC(NC(=O)c1cc(Br)cc3c1OC(C)(C)C3)C2 (stereo not drawn)
inhibition [6]: 15.9% | inhibition [1]: 68.7%

Compound: Cc1cc2cccc(C(=O)OC3CC4CCC(C3)N4C)c2o1 (stereo not drawn)
inhibition [1]: 7.3%

Compound: CN1C2CCC1CC(NC(=O)c1c(Cl)ccc3c1OC(C)(C)C3)C2 (stereo not drawn)
inhibition [1]: 0.8%

Compound: Cc1cc2c(c(C(=O)NC3CC4CCC(C3)N4C)c1)OC(C)(C)C2 (stereo not drawn)
inhibition [6]: 11.2% | inhibition [1]: 87.1%

Now from value to compound:

inhibition [1]: 16.7%
Compound: CN1C2CCC1CC(NC(=O)c1ccc3c(c1)CC(C)(C)O3)C2 (stereo not drawn)

inhibition [4]: 20.1% | inhibition [16]: 70.6% | inhibition [17]: 17.4% | inhibition [6]: 54.2% | ED50 [7]: 3.1 µg/kg | inhibition [18]: 86.6% | inhibition [19]: 39.8% | inhibition [13]: 0.1% | inhibition [20]: 65.2% | inhibition [21]: 77.4% | inhibition [22]: 85% | ED50 [15]: 127 µg/kg
Compound: CN1[C@@H]2CC[C@H]1C[C@@H](OC(=O)c1c[nH]c3ccccc13)C2

inhibition [23]: 0.3% | inhibition [24]: 73.4% | ED50 [7]: 3.3 µg/kg | inhibition [25]: 55.1% | inhibition [26]: 74.3% | inhibition [27]: 73.4% | inhibition [28]: 6.5% | inhibition [29]: 18.2% | ED50 [15]: 316 µg/kg
Compound: Cc1nccn1CC1CCc2c(c3ccccc3n2C)C1=O (stereo not drawn)

inhibition [1]: 2.1%
Compound: CN1C2CCC1CC(NC(=O)c1cccc3c1CC(C)(C)O3)C2 (stereo not drawn)
